Results as given in ChEMBL document CHEMBL4130429, “Hydroxytriazole derivatives as potent and selective aldo-keto reductase 1C3 (AKR1C3) inhibitors discovered by bioisosteric scaffold hopping approach” (Eur J Med Chem, 2017).
Activity calls are given as the source filed them. The calls are words filed in the database; no cut-off is given here.

Experiments:
[1] = biological target: T1, Aldo-keto reductase family 1 member C3 (Homo sapiens, UniProt P42330); assay: Inhibition of recombinant human AKR1C3 expressed in Escherichia coli BL21 (DE) using [14C]androstenedione as substrate in presence of NADPH generating system
T1 sequence (P42330 whole entry): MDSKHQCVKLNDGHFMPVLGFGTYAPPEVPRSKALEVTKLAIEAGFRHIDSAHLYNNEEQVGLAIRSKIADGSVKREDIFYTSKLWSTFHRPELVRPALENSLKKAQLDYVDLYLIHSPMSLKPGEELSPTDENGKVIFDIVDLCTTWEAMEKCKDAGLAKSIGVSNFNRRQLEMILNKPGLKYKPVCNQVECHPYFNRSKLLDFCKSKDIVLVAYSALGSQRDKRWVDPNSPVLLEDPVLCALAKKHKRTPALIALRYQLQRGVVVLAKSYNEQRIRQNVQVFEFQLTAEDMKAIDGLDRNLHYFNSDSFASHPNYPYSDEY
Summary of the method: (§1)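 E. coli expressing AKR1C3, unlysed, suspended in 100 mM phosphate pH 6.6 (~15 µg protein). Incubated with [14C]androstenedione (6×10^-4 µCi), Tween 80 0.1 mg/mL, 1 mM ATP, 1 mM MgCl2 and NADPH-generating system (1 mM NADP+, 3 mM glucose-6-phosphate, 3 U G6PDH) for 30 min at 30 °C with shaking. Conversion to testosterone quantified by radioactivity scanning of TLC.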

[2] = biological target: T2, Prostaglandin G/H synthase 1 (Ovis aries, UniProt P05979); assay: Inhibition of ovine COX1 assessed as reduction in PGF2alpha production by ELISA
T2 sequence (P05979 whole entry): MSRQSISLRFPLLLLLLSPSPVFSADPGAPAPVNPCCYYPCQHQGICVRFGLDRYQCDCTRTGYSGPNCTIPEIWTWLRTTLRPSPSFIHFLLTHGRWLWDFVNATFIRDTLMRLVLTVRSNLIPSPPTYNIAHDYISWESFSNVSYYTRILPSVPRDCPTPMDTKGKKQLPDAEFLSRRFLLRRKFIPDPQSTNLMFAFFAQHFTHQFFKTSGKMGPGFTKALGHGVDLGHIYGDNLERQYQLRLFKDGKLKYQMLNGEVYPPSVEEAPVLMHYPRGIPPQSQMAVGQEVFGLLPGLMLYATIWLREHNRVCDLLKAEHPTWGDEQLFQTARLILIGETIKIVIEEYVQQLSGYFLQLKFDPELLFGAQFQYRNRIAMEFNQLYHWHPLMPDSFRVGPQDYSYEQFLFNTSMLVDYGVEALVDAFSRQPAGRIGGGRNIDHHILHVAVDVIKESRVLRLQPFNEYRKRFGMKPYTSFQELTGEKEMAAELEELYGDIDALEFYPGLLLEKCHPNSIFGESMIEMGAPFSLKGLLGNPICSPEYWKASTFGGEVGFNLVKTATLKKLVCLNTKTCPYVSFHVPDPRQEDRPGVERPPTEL
Summary of the method: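 Commercial COX (ovine COX-1/human COX-2) inhibitor screening kit. PGH2 formed by COX is reduced by SnCl2 to PGF2α, which is quantified by ELISA absorbance. IC50 by linear regression. Mean ± SE of at least three experiments.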

[3] = biological target: T1, Aldo-keto reductase family 1 member C3; assay: Inhibition of AKR1C3 (unknown origin) using S-tetralol as substrate in presence of NADP+ by fluorimtery
Summary of the method: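 Purified recombinant enzyme (GST-tagged, glutathione-sepharose purified, thrombin-cleaved) with S-tetralol in 100 mM phosphate pH 7, 200 µM NADP+, 10% ethanol. […] NADPH formation followed fluorimetrically (ex 340/em 460 nm) at 37 °C. IC50 from initial velocities versus solvent controls; means of two experiments in triplicate.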

[4] = biological target: T3, Aldo-keto reductase family 1 member C2 (Homo sapiens, UniProt P52895); assay: Inhibition of AKR1C2 (unknown origin) using S-tetralol as substrate by fluorimtery
T3 sequence (P52895 whole entry): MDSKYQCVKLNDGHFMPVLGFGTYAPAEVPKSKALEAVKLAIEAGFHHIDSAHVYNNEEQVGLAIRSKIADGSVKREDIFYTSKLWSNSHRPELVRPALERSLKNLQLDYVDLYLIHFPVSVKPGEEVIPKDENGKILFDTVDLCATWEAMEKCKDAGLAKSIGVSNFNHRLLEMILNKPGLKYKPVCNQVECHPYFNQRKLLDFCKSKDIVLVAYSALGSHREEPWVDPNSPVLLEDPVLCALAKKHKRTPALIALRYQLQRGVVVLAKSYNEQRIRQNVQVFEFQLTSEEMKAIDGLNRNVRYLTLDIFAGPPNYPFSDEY
Summary of the method: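 Purified recombinant enzyme (GST-tagged, glutathione-sepharose purified, thrombin-cleaved) with S-tetralol in 100 mM phosphate pH 7, 200 µM NADP+, 10% ethanol. IC50 from initial velocities versus solvent controls; means of two experiments in triplicate.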

Homo sapiens [5] = species: Homo sapiens; assay: Selectivity index, ratio of IC50 for AKR1C2 (unknown origin) to IC50 for AKR1C3 (unknown origin)
[6] = biological target: T4, Prostaglandin G/H synthase 1 (Ovis aries) (UniProt P05979); assay: Inhibition of ovine COX1 assessed as reduction in PGF2alpha production at 100 uM by ELISA
T4 sequence (whole entry): T2 sequence (P05979 whole entry)

[7] = Selectivity index, ratio of IC50 for ovine COX1 to IC50 for AKR1C3 (unknown origin)
Homo sapiens [8] = species: Homo sapiens; assay: Selectivity index, ratio of IC50 for human COX2 to IC50 for AKR1C3 (unknown origin)
CWR22R [9] = assay: Inhibition of AKR1C3-mediated testosterone production in human 22Rv1 cells at 100 uM after 1 hr in presence of androstenedione by ELISA; format: functional; conditions: 22Rv1, 1 h
CWR22R [10] = assay: Antiproliferative activity against human 22Rv1 cells after 72 hrs by sulforhodamine B colorimetric proliferation assay; format: functional, cell-based; conditions: 22Rv1, 72 h
Summary of the method: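 22RV1 castration-resistant prostate cells were seeded at 10,000 cells/well in RPMI with 10% charcoal-stripped serum and allowed to adhere for 24 h at 37 °C, 5% CO2. Inhibitor dilutions in ethanol were added in triplicate for 72 h, with ethanol-matched controls (max 1% v/v). Growth was read by SRB and given as %T/C (treated/control OD). Means of two experiments, each in triplicate.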

CWR22R [11] = assay: Inhibition of AKR1C3-mediated testosterone production in human 22Rv1 cells after 1 hr in presence of androstenedione by ELISA; format: functional, cell-based
Summary of the method: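 22RV1 cells seeded at 30,000/well in RPMI with 10% charcoal-stripped serum, 24 h. Inhibitor added at four concentrations for 1 h, then 28 nM androstenedione, further 24 h. Supernatant testosterone measured by ELISA at 405 nm against a standard curve, corrected for androstenedione cross-reactivity. Means of two experiments in triplicate.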

CWR22R [12] = assay: Antiproliferative activity against human 22Rv1 cells at 60 uM after 72 hrs by sulforhodamine B colorimetric proliferation assay; format: functional, cell-based
CWR22R [13] = assay: Synergistic antiproliferative activity against human 22Rv1 cells at 60 uM after 72 hrs in presence of 10 uM abiraterone by sulforhodamine B colorimetric proliferation assay; format: functional
Summary of the method: (§2)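 Co-treatment by SRB assay: 22RV1 cells in RPMI with 10% charcoal-stripped serum, given 60 µM inhibitor with or without 10 µM abiraterone or 20 µM enzalutamide for 72 h. Growth expressed as % T/C (mean OD treated/control ×100). Means of two experiments in triplicate.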

CWR22R [14] = assay: Synergistic antiproliferative activity against human 22Rv1 cells at 60 uM after 72 hrs in presence of 20 uM enzalutamide by sulforhodamine B colorimetric proliferation assay; format: functional; summary of the method: as §2
[15] = biological target: Prostaglandin G/H synthase 2 (Homo sapiens) (UniProt P35354); assay: Inhibition of human COX2 assessed as reduction in PGF2alpha production at 100 uM by ELISA
CWR22R [16] = assay: Antiproliferative activity against human 22Rv1 cells at 20 uM after 72 hrs by sulforhodamine B colorimetric proliferation assay; format: functional, cell-based
[17] = biological target: T5, Aldo-keto reductase family 1 member C3 (Homo sapiens) (UniProt P42330); assay: Inhibition of recombinant human AKR1C3 expressed in Escherichia coli BL21 […] at 50 uM using [14C]androstenedione as substrate in presence of NADPH generating system; summary of the method: as §1
T5 sequence (whole entry): T1 sequence (P42330 whole entry)

CWR22R [18] = assay: Antiproliferative activity against human 22Rv1 cells at 10 uM after 72 hrs by sulforhodamine B colorimetric proliferation assay; format: functional, cell-based

Prostaglandin G/H synthase 2 (Homo sapiens), sequence (P35354 whole entry, looked up): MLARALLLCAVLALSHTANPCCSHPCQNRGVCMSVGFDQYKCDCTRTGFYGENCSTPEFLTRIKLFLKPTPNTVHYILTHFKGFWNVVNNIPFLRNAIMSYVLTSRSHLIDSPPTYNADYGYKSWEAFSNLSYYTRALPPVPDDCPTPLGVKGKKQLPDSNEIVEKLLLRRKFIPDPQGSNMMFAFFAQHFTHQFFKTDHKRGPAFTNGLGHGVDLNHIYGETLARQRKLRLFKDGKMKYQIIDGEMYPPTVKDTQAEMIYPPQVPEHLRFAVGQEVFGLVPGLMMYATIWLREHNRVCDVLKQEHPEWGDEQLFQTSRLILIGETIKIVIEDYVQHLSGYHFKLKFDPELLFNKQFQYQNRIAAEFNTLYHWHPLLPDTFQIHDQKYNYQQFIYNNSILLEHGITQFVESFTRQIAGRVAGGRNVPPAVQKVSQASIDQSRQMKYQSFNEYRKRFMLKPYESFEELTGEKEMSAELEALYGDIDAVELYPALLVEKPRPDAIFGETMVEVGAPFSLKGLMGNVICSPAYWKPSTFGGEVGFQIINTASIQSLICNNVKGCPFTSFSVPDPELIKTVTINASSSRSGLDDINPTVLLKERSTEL

In the case of COc1ccc(Cn2nnc(O)c2C(=O)Nc2cccc(C(F)(F)F)c2)cc1, the IC50 [1] is reported as 3.56 µM, the IC50 [2] is reported as greater than 100 µM and the IC50 [3] is reported as 0.31 µM. It also gave an IC50 [4] of 73.2 µM, a Ratio IC50 (Homo sapiens [5]) of 236 and an inhibition [6] of 0%. The Ratio IC50 [7] was greater than 322, the Ratio IC50 (Homo sapiens [8]) was greater than 322 and the inhibition at 100 µM (CWR22R [9]) was 50%. The IC50 (CWR22R [10]) was 81.4 µM, the inhibition (CWR22R [11]) was “Dose-dependent effect” and the Activity (CWR22R [12]) was “inactive”. For the same compound, the Activity (CWR22R [13]) was 45%, the Activity (CWR22R [14]) was 50% and the inhibition [15] was 12%.

In the case of CNC(=O)c1ccc(N2C(=S)N(c3ccc(C#N)c(C(F)(F)F)c3)C(=O)C2(C)C)cc1F, the Activity (CWR22R [16]) is reported as “inactive”.

With Cn1nnc(O)c1C(=O)Nc1cccc(C(F)(F)F)c1 the IC50 [1] was 32.8 µM.

Cn1nc(O)c(C(=O)Nc2cccc(C(F)(F)F)c2)n1 showed an IC50 [1] greater than 50 µM and an inhibition [17] of 18.5%.

O=C(Nc1cccc(C(F)(F)F)c1)c1nn(CC2CC2)nc1O gave an IC50 [1] greater than 50 µM and an inhibition [17] of 5.35%.

Compound O=C(O)c1ccccc1Nc1cccc(C(F)(F)F)c1 [FLUFENAMIC ACID] has an IC50 [1] of 8.63 µM, an IC50 [2] of 14 µM and an IC50 [3] of 0.44 µM. For the same compound, the IC50 (CWR22R [10]) was 115 µM.

Compound O=C(Nc1cccc(C(F)(F)F)c1)c1c(O)nnn1Cc1ccccc1 has an IC50 [1] of 10.2 µM, an IC50 [2] greater than 100 µM and an IC50 [3] of 0.48 µM. It also gave an IC50 [4] of 62.9 µM, a Ratio IC50 (Homo sapiens [5]) of 131 and an inhibition [6] of 15%. The Ratio IC50 [7] was greater than 208, the Ratio IC50 (Homo sapiens [8]) was greater than 208 and the IC50 (CWR22R [10]) was 67.1 µM. For the same compound, the inhibition [15] was 7.5%.

In the case of C[C@]12CC[C@H](O)CC1=CC[C@@H]1[C@@H]2CC[C@]2(C)C(c3cccnc3)=CC[C@@H]12, the Activity (CWR22R [18]) is reported as “inactive”.

With O=C(Nc1cccc(C(F)(F)F)c1)c1nonc1O the IC50 [1] was greater than 50 µM and the inhibition [17] was 35.4%.

With O=C(Nc1cccc(C(F)(F)F)c1)c1nsnc1O the IC50 [1] was no less than 50 µM and the inhibition [17] was 47.2%.

With O=C(Nc1cccc(C(F)(F)F)c1)c1c(O)nnn1CC1CC1 the IC50 [1] was 13.2 µM, the IC50 [2] was greater than 100 µM and the IC50 [3] was 1.6 µM. The IC50 [4] was 70.6 µM, the Ratio IC50 (Homo sapiens [5]) was 44 and the inhibition [6] was 17%. For the same compound, the Ratio IC50 [7] was greater than 63, the Ratio IC50 (Homo sapiens [8]) was greater than 63 and the inhibition [15] was 9.6%.
